T cruzi repl: inhibitors of intracellular T. cruzi growth, primary screen, luminescence, NIH3T3 host cells; 1.4% of 300,000 active; inhibition, % (no concentration beside the values); T. cruzi beta-gal in NIH3T3, 90 h;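 active = mean inhibition across valid replicates above about 55%, limit read from the data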;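 note: signal also drops with host cell toxicity which is not excluded here; 0% = plate median of DMSO wells and 100% = zero luminescence signal; higher percent means less beta-gal luminescence so fewer parasites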
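Assay system: NIH/3T3 fibroblasts plus reporter T. cruzi. Amount: NIH/3T3 cells, 5,000 per well. Buffer or medium: DMEM, 2% fetal bovine serum. Doses: compound pinned at 50 nL/well, DMSO. Schedule: ≥90 h infection period, 3 h prior cell attachment. Signal: luminescent β-galactosidase signal after 60 min lysis. Read-out: parasite load inhibition, %.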
Beta cell apopt: inhibitors of cytokine-induced beta cell apoptosis, primary screen, luminescence. INS-1E cytokine-induced death, ATP luminescence, 48 h; percent of positive-control rescue, neutral wells zero. protection from apoptosis, % (no concentration beside the values). 0.8% of 300,000 active. AID 435005, 2010;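 active = Every replicate reaches about 75%, or at least half do and their mean reaches it too, limit read from the data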;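 note: 0% = cytokine-treated negative control wells and 100% = positive control rescue; higher means more ATP so stronger rescue from cytokine killing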
CSC inhib: cancer stem cell viability inhibitors, primary screen, luminescence | AID 2717, 2010 | inhibition, % at 7.5 µM | cancer stem cell-like cells viability | 1.1% of 300,000 active; in the data active = inhibition above about 75%; tested in HMLE shEcad cells
HIF activator: HIF pathway transcriptional activators, primary screen, cell-based, U2OS HRE-luciferase, luminescence; AID 1910, 2009; U2OS HRE-luciferase reporter; normalized: DMSO 0%, desferrioxamine 100%; activation, % at 7.5 µM (by protocol); 0.32% of 300,000 active;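 active = mean activation of at least 10% of the iron chelator positive control signal, with at least half of replicates also reaching 10%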
PolyA inh: polyadenylation inhibitors in yeast reporter cells, primary screen, luminescence, S. cerevisiae | 0.02% of 300,000 active | activity score, % at 12 µM | AID 1875, 2009 | S. cerevisiae SKY197-pL101 polyadenylation reporter, beta-gal luminescence; efflux-impaired pdr1/pdr3 knockout yeast; score 100 = 6 SD above DMSO;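 active = lowest replicate activity score at least 50, where 100 means six control SD above control mean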;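 note: yeast exposed to compound for 9 h at 30 °C; higher score means more reporter readthrough which indicates perturbed polyadenylation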
Calb FLC: C. albicans growth inhibition with fluconazole, primary screen, CaCi-2 strain, Alamar Blue fluorescence. C. albicans CaCi-2 + fluconazole, 48 h. growth inhibition, % (concentration not given with the values). 0.57% of 300,000 active;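 active = growth inhibition above about 58% in most replicates, limit read from the data, passing the limit was not always enough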;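 note: all wells also contain fluconazole at 8 µg/ml as a sub-toxic cotreatment; 0% = median of DMSO wells and 100% = median of geldanamycin control wells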
* marks the source's active call; other numbers are inactive results; u = inconclusive; x = no result given. The list is not random: actives were taken first. Their share in the collection is about 3.1%.

SMILES	T cruzi repl	Beta cell apopt	CSC inhib	HIF activator	PolyA inh	Calb FLC
CNC(=O)c1cn(-c2ccc(Cl)cc2)c(=O)c2ccccc12	10	0	2	0	7	-5
CCOc1ccccc1C(=O)N/N=C/c1ccoc1	x	-6	-10	x	x	104*
C/C(=N\NC(=O)C(c1ccccc1)c1ccccc1)c1ccc(O)cc1	2	-6	-11	-1	7	-8
CCc1nnc(N/N=C/c2ccc(N3CCC(C)CC3)c([N+](=O)[O-])c2)n1N	21	-3	0	0	-29	18
Cc1csc2ncnc(NCCc3ccccn3)c12	-26	79*	-9	1	-7	98*
COc1ccc(CNC(=O)COC(=O)c2cccn2C)cc1	x	-2	-9	x	x	x
COc1ccc(CN(C)C(=S)Nc2ccc(Cl)cc2)cc1	-2	1	-8	1	10	2
CCC(NC(=O)c1ccc([N+](=O)[O-])cc1[N+](=O)[O-])c1ccccc1 (stereo not drawn)	58*	1	-12	-2	10	-1
CC(=O)c1cccc(NC(=O)N2CCC(NC(=O)c3ccco3)CC2)c1	-2	2	5	0	2	-3
CC(=O)Nc1ccc2c(c1)CCCC2=O	-20	1	-3	9.6*	-11	-2
O=C(NC(=S)NCCc1ccccc1)C1CCCCC1	13	3	102*	1	17	-22
OCCNCc1c(OCc2ccc(Cl)cc2)ccc2ccccc12	25	9	20	2	-2	-12
O=C(Cn1c(C(F)(F)F)nc2ccccc21)Nc1ccccc1C(=O)O	-18	0	-5	0	3	13
CCCCCCSc1cc(-c2nc3ccc(C)cn3c2NCCCC)ccc1OC	x	84*	97*	x	x	x
OCC1(Cc2ccc(Cl)cc2)CCN(CCCc2ccccc2)CC1	49	-5	-11	-1	-4	-11
O=C(COC(=O)CNC(=O)C1CCCCC1)Nc1cc(C(F)(F)F)ccc1Cl	x	2	8	x	x	x
Cc1ccccc1-n1cnc2c(sc3nc(N4CCOCC4)c4c(c32)CCCC4)c1=O	71*	4	28	-1	-27	27
O=C1c2ccc(Cl)cc2S(=O)(=O)c2cccc(C(=O)N3CCC(Cc4ccccc4)CC3)c21	x	3	123*	x	x	x
COc1ccc(C(=O)CSc2nncn2C)cc1	-17	4	-21	22*	10	-29
CCN1CCN(C2=C(NS(=O)(=O)c3ccc(NC(C)=O)cc3)C(=O)c3ccccc3C2=O)CC1	0	54	12	0	1	-3
CC(OC(=O)c1cccc(-n2cnnn2)c1)c1nc2ccccc2c(=O)[nH]1 (stereo not drawn)	x	-4	x	x	x	x
O=C(NCCNC(=O)C(c1ccccc1)c1ccccc1)c1ccco1	-19	x	-2	0	13	111*
COc1ccc(C)cc1NC(=O)NNC(=O)c1cc2ccccc2cc1O	-14	0	6	0	1	93*
CCC(NC(=O)c1ccccc1NC(=O)c1ccccc1)C(=O)O (stereo not drawn)	0	5	2	0	12	-5
CC(C)(C)n1nnnc1C(c1cccs1)N1CCCC2(CCCCC2)C1 (stereo not drawn)	63*	-3	28	0	-30	u
SMILES	T cruzi repl	Beta cell apopt	CSC inhib	HIF activator	PolyA inh	Calb FLC
CC(C)c1ccccc1-n1c(SCc2cc(=O)oc3ccc4ccccc4c23)nnc1-c1cccnc1	14	10	76*	0	18	35
COc1ccc(-c2c[n+](CC(=O)c3cccs3)c3n2CCC3)cc1	0	x	-5	0	4	1
Cc1ccccc1C(=O)Nc1ccccc1-c1nnn(CC(=O)Nc2ccc3c(c2)OCCO3)n1	10	2	5	-1	-9	-16
CCC1(c2ccc(F)cc2)NC(=O)N(CC(=O)N(C)C2CCS(=O)(=O)C2)C1=O (stereo not drawn)	-9	x	-2	0	1	-6
O=C(NC(=S)Nc1ccccn1)c1cccc([N+](=O)[O-])c1	13	0	12	709*	-10	-10
CCOc1ccccc1N1CCN(C(=O)c2cc(-c3cccnc3)nc3c(Cl)cccc23)CC1	28	-7	1	3	-15	0
O=[N+]([O-])c1cc(-c2nnc(C34CC5CC(CC(C5)C3)C4)o2)cc([N+](=O)[O-])c1	57*	x	48	0	-50	2
O=C(NNc1ccnc2cc(Cl)ccc12)C1CCCCC1	32	127*	3	0	39	10
O=C1CC2(CCN(C(=O)c3ccc(F)cc3)CC2)Oc2ccccc21	-8	-6	-4	-7	-7	3
Cc1ccc(-n2sc3ccccc3c2=O)cc1	74*	25	17	0	-23	2
O=C(Nc1ccc(NC(=O)c2ccc(Cl)cc2Cl)cc1)c1cccs1	-9	3	2	-1	17	-3
CCCCN(CCCC)C(=S)N/N=C/c1c(C)[nH]n(-c2ccccc2)c1=O	-21	87*	-1	0	-11	62
CCOc1ccc(OCCCC(=O)Nc2cc(Cl)ccc2-n2cncn2)cc1	x	4	-7	x	x	x
CCN(CC)CCNC(=O)c1ccc(NC(=O)c2cn(-c3ccc(F)cc3)nc2-c2cccc(OC)c2)cc1	65*	15	21	-41	13	1
Cc1onc(-c2ccccc2)c1CNC(=O)Nc1ccc(C(F)(F)F)cc1	56*	2	21	0	10	-26
COc1ccc(NC(=O)c2ccc3c(c2)NC(=O)CS3)cc1S(=O)(=O)Nc1ccc(Br)cc1	-1	10	80*	1	8	7
N/C(=N\OC(=O)COc1ccc(Br)cc1)c1cccc([N+](=O)[O-])c1	-6	x	x	0	-9	4
O=[N+]([O-])c1ccc(S(=O)(=O)NCC(c2cccnc2)N2CCc3ccccc3C2)cc1 (stereo not drawn)	35	x	-2	0	12	7
CN(CCOc1ccc(Br)cc1)CC(O)c1ccccc1 (stereo not drawn)	70*	-2	12	-22	4	-3
COCCN1CCN(C(=O)c2cc(COc3ccc(F)c(F)c3)on2)CC1	-7	-2	-3	1	1	u
COc1cccc(Nc2nc(-c3ccccc3O)nc3ccccc23)c1	20	8	8	1	13	2
CN(CC(=O)Nc1ccc(F)c(F)c1F)C(=O)/C=C/c1ccc(Cl)cc1	-7	x	-3	225*	-4	-7
CCN(CC)c1ccc2nc3ccccc3[n+](CC)c2c1	53	99*	26	-2	28	90*
Cc1ccc2nc(NC(=O)c3ccccn3)sc2c1	69*	79*	84*	-7	-19	-33

Screens as filed in PubChem.
